Reference: ChEMBL document CHEMBL2406950, “Replacement of a quinone by a 5-O-acetylhydroquinone abolishes the accidental necrosis inducing effect while preserving the apoptosis-inducing effect of renieramycin M on lung cancer cells” (J Nat Prod, 2013)
Active and inactive are the calls of the source. The calls are words filed in the database; no cut-off is given here.

Legend:
NCI-H23 [1] = experiment: Induction of apoptosis in human H23 cells at 20 uM after 24 hrs by Hoechst 33342/propidium iodide staining-based fluorescence microscopy; format: functional, cell-based
How it was run: (§1)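 H23 cells exposed to compound (0–20 μM range) for 24 h at 37 °C, then co-stained 30 min at 37 °C with 10 μM Hoechst 33342 and 10 μM PI. Scored by fluorescence microscopy: condensed or fragmented nuclei counted as apoptotic, PI-positive membrane-damaged cells counted as accidental necrotic. Results given as percentages; means ± SD of three independent experiments.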

[2] = Toxicity in human H23 cells assessed as induction of accidental necrosis at 20 uM after 24 hrs by Hoechst 33342/propidium iodide staining-based fluorescence microscopy; format: cell-based; conditions: nci-h23, 24 h; how it was run: as §1
[3] = Toxicity in human HK2 cells assessed as induction of accidental necrosis at 20 uM after 24 hrs by propidium iodide staining; format: cell-based; conditions: hk-2, 24 h
How it was run: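 Normal human kidney HK-2 cells exposed to compound at 20 μM for 24 h. Accidental necrotic cells identified by propidium iodide staining and expressed as percentage.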

NCI-H23 [4] = experiment: Cytotoxicity against human H23 cells assessed as cell viability at 20 uM after 24 hrs by MTT assay; format: functional, cell-based
How it was run: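 H23 non-small-cell lung cancer cells (RPMI 1640, 5% FBS, 2 mM L-glutamine) plated at 1.5 × 10^5 cells/mL, grown 24 h at 37 °C, then exposed to compound 24 h at 37 °C. MTT 500 μg/mL added for 4 h; formazan dissolved in DMSO, absorbance read at 570 nm. Viability given as percent of untreated control; at least three replicate cultures.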

NCI-H23 [5] = experiment: Induction of intracellular ROS generation in human H23 cells at 20 uM after 6 hrs by DCFH2-DA staining based fluorescence assay; format: functional, cell-based
How it was run: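 H23 cells seeded 24 h at 37 °C, medium removed, then loaded with DCFH2-DA (10 μM final) in PBS for 30 min at 4 °C. Compound added at 20 μM and incubated 6 h at 37 °C. Fluorescence read on a microplate reader (excitation 480 nm, 530 nm band-pass). Triplicate samples, means ± SD.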

[6] = Induction of intracellular superoxide anion generation in human H23 cells at 20 uM after 6 hrs by DCFH2-DA staining based fluorescence assay in presence of dihydroethidium relative to control; format: cell-based; conditions: nci-h23, 6 h
How it was run: (§2)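 Seeded cells loaded 30 min at 4 °C with 10 μM probe in PBS: HPF for hydroxyl radical, DHE for superoxide. Then 20 μM compound was added for 0−6 h at 37 °C. Plate fluorescence read at ex 490/515 nm (HPF) and ex 488/610 nm (DHE). Triplicate samples.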

NCI-H23 [7] = experiment: Induction of intracellular hydroxyl radical generation in human H23 cells at 20 uM after 6 hrs by DCFH2-DA staining based fluorescence assay in presence of HPF; format: functional, cell-based; how it was run: as §2
NCI-H23 [8] = experiment: Induction of intracellular H2O2 generation in human H23 cells at 20 uM after 6 hrs by DCFH2-DA staining based fluorescence assay in presence of sodium pyruvate; format: functional, cell-based
How it was run: (§3)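 Seeded cells (24 h) loaded 30 min at 4 °C with 10 μM DCFH2-DA in PBS, with or without 1 mM scavenger (NAC, or sodium pyruvate for H2O2). Then 20 μM compound was added and cells incubated 0−6 h at 37 °C. Fluorescence read at ex 480 nm / 530 nm band-pass. Triplicate samples.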

NCI-H23 [9] = experiment: Induction of intracellular ROS generation in human H23 cells at 20 uM after 6 hrs by DCFH2-DA staining based fluorescence assay in presence of N-acetylcysteine; format: functional, cell-based; how it was run: as §3
NCI-H23 [10] = experiment: Induction of ROS generation in human H23 cells assessed as apoptotic cells at 20 uM after 24 hrs by Hoechst 33342/propidium iodide staining-based fluorescence microscopy in presence of N-acetylcysteine; format: functional, cell-based
How it was run: (§4)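 Cells plated 24 h, then incubated 1 h at 37 °C with or without 1 mM NAC before 20 μM compound for 24 h. Staining used 10 μM Hoechst 33342 plus 10 μM PI for 30 min at 37 °C. Condensed or fragmented nuclei were scored as apoptotic and PI-stained nuclei as accidental necrotic, by fluorescence microscopy.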

[11] = Induction of accidental necrosis in human H23 cells assessed as loss of membrane integrity at 5 to 20 uM after 24 hrs by trypan blue exclusion assay; format: cell-based; conditions: nci-h23, 24 h
How it was run: (§5)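 Attached cells exposed 24 h to 0−20 μM were collected into 3% FBS/PBS and fixed in absolute ethanol at −20 °C for 24 h. They were stained 40 min at 37 °C in PI buffer containing RNase A and Triton X-100. Sub-G0 fraction was taken from the flow cytometry DNA histogram. The same cells were stained with trypan blue and counted on an automated counter, with membrane-damaged cells scored as necrotic.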

NCI-H23 [12] = experiment: Induction of apoptosis in human H23 cells assessed as accumulation of sub-G0 fraction after 24 hrs by propidium iodide staining-based flow cytometry; format: functional, cell-based; how it was run: as §5
NCI-H23 [13] = experiment: Induction of apoptosis in human H23 cells at 1 to 20 uM after 24 hrs by Hoechst 33342/propidium iodide staining-based fluorescence microscopy; format: functional; how it was run: as §1
NCI-H23 [14] = experiment: Cytotoxicity against human H23 cells assessed as cell viability after 24 hrs by MTT assay; format: functional, cell-based
How it was run: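 H23 cells (1.5 × 10^5 cells/mL) grown 24 h at 37 °C in RPMI 1640, then exposed to 0−20 μM compound for 24 h at 37 °C. MTT (500 μg/mL) added for 4 h, formazan dissolved in DMSO, absorbance read at 570 nm. Viability expressed as percent of untreated control; at least three replicate cultures.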

NCI-H23 [15] = experiment: Induction of ROS generation in human H23 cells assessed as cell viability at 20 uM after 24 hrs by MTT assay in presence of N-acetylcysteine
[16] = Induction of ROS generation in human H23 cells assessed as accidental necrotic cells at 20 uM after 24 hrs by Hoechst 33342/propidium iodide staining-based fluorescence microscopy in presence of N-acetylcysteine; format: cell-based; conditions: nci-h23, 24 h; how it was run: as §4
[17] = Toxicity in human H23 cells assessed as induction of accidental necrosis at 1 to 20 uM after 24 hrs by Hoechst 33342/propidium iodide staining-based fluorescence microscopy; format: cell-based; conditions: nci-h23, 24 h
How it was run: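 H23 cells exposed to 0−20 μM compound for 24 h at 37 °C, then stained 30 min at 37 °C with 10 μM Hoechst 33342 and 10 μM PI. PI-stained, membrane-damaged cells were scored as accidental necrotic under a fluorescence microscope.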

Compound | Activity (NCI-H23 [1]) | Activity [2] | Activity [3] | Activity (NCI-H23 [4]) | Activity (NCI-H23 [5]) | Activity [6] | Activity (NCI-H23 [7]) | Activity (NCI-H23 [8]) | Activity (NCI-H23 [9]) | Activity (NCI-H23 [10]) | Activity [11] [%] | Activity (NCI-H23 [12]) | Activity (NCI-H23 [13]) [%] | Activity (NCI-H23 [14]) | Activity (NCI-H23 [15]) | Activity [16] | Activity [17] [%]
C/C=C(/C)C(=O)OC[C@H]1c2c(c(OC(C)=O)c(C)c(OC)c2OC(C)=O)C[C@H]2[C@H]3c4c(c(OC(C)=O)c(C)c(OC)c4OC(C)=O)C[C@@H]([C@H](C#N)N12)N3C | inactive | Non-toxic | Non-toxic | Active | inactive | – | – | – | – | – | – | – | – | – | – | – | –
C/C=C(/C)C(=O)OC[C@H]1c2c(O)c(OC)c(C)c(OC(C)=O)c2C[C@H]2[C@H]3C4=C(C[C@@H]([C@H](C#N)N12)N3C)C(=O)C(C)=C(OC)C4=O | – | – | Non-toxic | – | Active | Non-toxic | inactive | inactive | inactive | Active | 1 | Dose-dependent effect | 46 | Dose-dependent effect | Active | – | –
C/C=C(/C)C(=O)OC[C@H]1C2=C(C[C@H]3[C@H]4C5=C(C[C@@H]([C@H](C#N)N13)N4C)C(=O)C(C)=C(OC)C5=O)C(=O)C(C)=C(OC)C2=O [RENIERAMYCIN M] | – | – | 60% | – | Active | Toxic | inactive | inactive | inactive | Active | 10 | Dose-dependent effect | 51 | Dose-dependent effect | inactive | Non-toxic | 2.5
